Source: ChEMBL document CHEMBL4145521, “Regioselective synthesis of 3,4-diaryl-5-unsubstituted isoxazoles, analogues of natural cytostatic combretastatin A4” (Eur J Med Chem, 2018)

Key:
Format in all cases: functional
[1] = system: T47D; test: Cytotoxicity against human T47D cells incubated for 48 hrs by sulforhodamine B assay
[2] = system: SK-MEL-28; test: Cytotoxicity against human SK-MEL-28 cells assessed as cell growth at 0.01 uM incubated for 48 hrs by sulforhodamine B assay relative to control; settings: SK-MEL-28, 48 h, read-out: Activity
[3] = system: HCT-15; test: Cytotoxicity against human HCT15 cells assessed as cell growth at 0.1 uM incubated for 48 hrs by sulforhodamine B assay relative to control; settings: HCT-15, 48 h, read-out: Activity
[4] = system: Paracentrotus lividus; test: Antimitotic activity against Paracentrotus lividus embryo assessed as embryo spinning after 15 mins to 20 hrs by light microscopy
In short: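 Free-swimming blastulae from the same culture were used just after hatching (8–10 h post-fertilization). They were kept in filtered seawater at room temperature and exposed to 2-fold decreasing concentrations. Spinning at the well bottom instead of forward swimming was monitored from 15 min to 20 h under light microscopy. The effective threshold concentration was recorded from duplicates.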

[5] = system: MDA-MB-468; test: Cytotoxicity against human MDA-MB-468 cells assessed as cell growth at 100 uM incubated for 48 hrs by sulforhodamine B assay relative to control; settings: MDA-MB-468, 48 h, read-out: Activity
[6] = system: HOP-92; test: Cytotoxicity against human HOP92 cells assessed as cell growth at 0.1 uM incubated for 48 hrs by sulforhodamine B assay relative to control; settings: HOP-92, 48 h, read-out: Activity
[7] = system: COLO 205; test: Cytotoxicity against human COLO205 cells incubated for 48 hrs by sulforhodamine B assay; settings: COLO 205, 48 h
[8] = system: HT-29; test: Cytotoxicity against human HT-29 cells assessed as cell growth at 10 uM incubated for 48 hrs by sulforhodamine B assay relative to control; settings: HT-29, 48 h, read-out: Activity
[9] = system: SNB-19; test: Cytotoxicity against human SNB19 cells assessed as cell growth at 0.01 uM incubated for 48 hrs by sulforhodamine B assay relative to control; settings: SNB-19, 48 h, read-out: Activity
[10] = system: SF-268; test: Cytotoxicity against human SF268 cells assessed as cell growth at 0.01 uM incubated for 48 hrs by sulforhodamine B assay relative to control; settings: SF-268, 48 h, read-out: Activity
[11] = system: HT-29; test: Cytotoxicity against human HT-29 cells assessed as cell growth at 100 uM incubated for 48 hrs by sulforhodamine B assay relative to control; settings: HT-29, 48 h, read-out: Activity
[12] = system: MCF7; test: Cytotoxicity against human MCF7 cells incubated for 48 hrs by sulforhodamine B assay; settings: MCF7, 48 h
[13] = system: HOP-62; test: Cytotoxicity against human HOP62 cells assessed as cell growth at 0.01 uM incubated for 48 hrs by sulforhodamine B assay relative to control; settings: HOP-62, 48 h, read-out: Activity
[14] = system: MDA-MB-435; test: Cytotoxicity against human MDA-MB-435 cells assessed as cell growth at 100 uM incubated for 48 hrs by sulforhodamine B assay relative to control; settings: MDA-MB-435, 48 h, read-out: Activity
[15] = system: NCI-H322M; test: Cytotoxicity against human NCI-H322M cells assessed as cell growth at 0.01 uM incubated for 48 hrs by sulforhodamine B assay relative to control; settings: read-out: Activity
[16] = system: SNB-75; test: Cytotoxicity against human SNB75 cells assessed as cell growth at 10 uM incubated for 48 hrs by sulforhodamine B assay relative to control; settings: SNB-75, 48 h, read-out: Activity
[17] = system: CAKI-1; test: Cytotoxicity against human Caki1 cells assessed as cell growth at 10 uM incubated for 48 hrs by sulforhodamine B assay relative to control; settings: CAKI-1, 48 h, read-out: Activity
[18] = system: RXF 393; test: Cytotoxicity against human RXF393 cells assessed as cell growth at 100 uM incubated for 48 hrs by sulforhodamine B assay relative to control; settings: RXF 393, 48 h, read-out: Activity
[19] = system: NCI-H226; test: Cytotoxicity against human NCI-H226 cells assessed as cell growth at 100 uM incubated for 48 hrs by sulforhodamine B assay relative to control; settings: NCI-H226, 48 h, read-out: Activity
[20] = system: U-251; test: Cytotoxicity against human U251 cells assessed as cell growth at 1 uM incubated for 48 hrs by sulforhodamine B assay relative to control; settings: U-251, 48 h, read-out: Activity
[21] = system: SNB-19; test: Cytotoxicity against human SNB19 cells assessed as cell growth at 100 uM incubated for 48 hrs by sulforhodamine B assay relative to control; settings: SNB-19, 48 h, read-out: Activity
[22] = system: SN12C; test: Cytotoxicity against human SN12C cells assessed as cell growth at 0.01 uM incubated for 48 hrs by sulforhodamine B assay relative to control; settings: read-out: Activity
[23] = system: BT-549; test: Cytotoxicity against human BT549 cells assessed as cell growth at 10 uM incubated for 48 hrs by sulforhodamine B assay relative to control; settings: BT-549, 48 h, read-out: Activity
[24] = system: IGROV-1; test: Cytotoxicity against human IGROV1 cells assessed as cell growth at 0.01 uM incubated for 48 hrs by sulforhodamine B assay relative to control; settings: IGROV-1, 48 h, read-out: Activity
[25] = system: A498; test: Cytotoxicity against human A498 cells assessed as cell growth at 100 uM incubated for 48 hrs by sulforhodamine B assay relative to control; settings: A498, 48 h, read-out: Activity
[26] = system: T47D; test: Cytotoxicity against human T47D cells assessed as cell growth at 100 uM incubated for 48 hrs by sulforhodamine B assay relative to control; settings: read-out: Activity
[27] = system: OVCAR-8; test: Cytotoxicity against human OVCAR8 cells assessed as cell growth at 0.01 uM incubated for 48 hrs by sulforhodamine B assay relative to control; settings: OVCAR-8, 48 h, read-out: Activity
[28] = system: K562; test: Cytotoxicity against human K562 cells assessed as cell growth at 0.1 uM incubated for 48 hrs by sulforhodamine B assay relative to control; settings: K562, 48 h, read-out: Activity
[29] = system: IGROV-1; test: Cytotoxicity against human IGROV1 cells assessed as cell growth at 100 uM incubated for 48 hrs by sulforhodamine B assay relative to control; settings: IGROV-1, 48 h, read-out: Activity
[30] = system: NCI-H322M; test: Cytotoxicity against human NCI-H322M cells assessed as cell growth at 10 uM incubated for 48 hrs by sulforhodamine B assay relative to control; settings: read-out: Activity
[31] = system: SN12C; test: Cytotoxicity against human SN12C cells assessed as cell growth at 1 uM incubated for 48 hrs by sulforhodamine B assay relative to control; settings: read-out: Activity
[32] = system: RPMI-8226; test: Cytotoxicity against human RPMI8226 cells assessed as cell growth at 0.01 uM incubated for 48 hrs by sulforhodamine B assay relative to control; settings: RPMI-8226, 48 h, read-out: Activity

## COc1ccc(-c2nocc2-c2cc(OC)c(OC)c(OC)c2)cc1
[1]; read-out: LC50
  LC50: > 100 µM
[1]; read-out: TGI
  TGI: 86.3 µM
[1]; read-out: pLC50 (converted)
  LC50: > 100 µM
[1]; read-out: pTGI (converted)
  TGI: 87.1 µM
[2]
  growth at 0.01 µM: 94%
[3]
  growth at 0.1 µM: 29%
[4]
  EC: 1 µM
[5]
  growth at 100 µM: -19%
[6]
  growth at 0.1 µM: 72%
[7]; read-out: GI50
  GI50: 0.0581 µM
[7]; read-out: LC50 (the source's name)
  CC50: > 100 µM
[7]; read-out: TGI
  TGI: 1.91 µM
[7]; read-out: pGI50 (converted)
  GI50: 0.0575 µM
[7]; read-out: pLC50 (the source's name) (converted)
  CC50: > 100 µM
[7]; read-out: pTGI (converted)
  TGI: 1.91 µM
[8]
  growth at 10 µM: 3%
[9]
  growth at 0.01 µM: 98%
[10]
  growth at 0.01 µM: 95%
[11]
  growth at 100 µM: -36%
[12]; read-out: GI50
  GI50: 0.0408 µM
[12]; read-out: LC50
  LC50: > 100 µM
[12]; read-out: TGI
  TGI: > 100 µM
[12]; read-out: pGI50 (converted)
  GI50: 0.0407 µM
[12]; read-out: pLC50 (converted)
  LC50: > 100 µM
[12]; read-out: pTGI
  TGI: > 100 µM
[13]
  growth at 0.01 µM: 85%
[14]
  growth at 100 µM: -9%
[15]
  growth at 0.01 µM: 95%
[16]
  growth at 10 µM: 19%
[17]
  growth at 10 µM: 36%
[18]
  growth at 100 µM: -2%
[19]
  growth at 100 µM: -20%
[20]
  growth at 1 µM: 22%
[21]
  growth at 100 µM: 8%
[22]
  growth at 0.01 µM: 107%
[23]
  growth at 10 µM: 9%
[24]
  growth at 0.01 µM: 97%
[25]
  growth at 100 µM: -33%
[26]
  growth at 100 µM: -4%
[27]
  growth at 0.01 µM: 103%
[28]
  growth at 0.1 µM: 24%
[29]
  growth at 100 µM: 2%
[30]
  growth at 10 µM: 35%
[31]
  growth at 1 µM: 47%
[32]
  growth at 0.01 µM: 100%
